This note sets out measurements from ChEMBL document CHEMBL1156837, “Synthesis and the biological evaluation of arylnaphthalene lignans as anti-hepatitis B virus agents” (Bioorg Med Chem, 2010).

Data set [1] deals with Hepatitis B virus. The data set is described as follows: Antiviral activity against Hepatitis B virus in human HepA2 cells assessed as reduction of HBsAg secretion after 48 hrs by enzyme immunoassay. The data set is classed as functional, organism-based. Summed up: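 HepA2 cells (HepG2 carrying tandem-repeat full-length HBV DNA) seeded at 8 × 10⁴ cells/well in DMEM with 10% fetal calf serum, attached overnight, washed twice with PBS pH 7.0, then exposed to various concentrations in serum-free DMEM for 48 h. Secreted HBsAg and HBeAg in medium measured by enzyme immunoassay; EC50 as concentration giving 50% of untreated level; mean ± SD, n = 3.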

Data set [2] can be described thus: Cytotoxicity against human HepA2 cells after 48 hrs by MTT assay. It counts as cell-based. Summed up: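 HepA2 cells seeded in 96-well plates in DMEM and treated with various concentrations of compound for 2 days; cell number measured by MTT; CC50 taken as concentration giving cell growth at 50% of untreated cells.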
In general terms: Tetrazolium dyes change colour on reduction, which living cells bring about.

In data set [3] the test system is Hepatitis B virus. The data set is described as follows: Antiviral activity against Hepatitis B virus ayw in human 1.3ES2 cells stably transfected with 1.3 fold wild type HBV ayw strain genome cells assessed as reduction of viral DNA level after 6 days by RT-PCR. The data set is classed as functional, organism-based.
The subject of data set [4] is Hepatitis B virus. The data set is described as follows: Antiviral activity against Hepatitis B virus ayw in human M33 cells containing Lamivudine resistant HBV genome with DNA polymerase L515M/M539V mutation genome cells assessed as reduction of viral DNA level after 6 days by RT-PCR. It counts as functional, organism-based. Summed up:
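M33 cells (HepG2 carrying HBV with the L515M/M539V polymerase double mutation) were maintained in DMEM with 10% FCS at 37 °C under 5% CO₂. Cells were seeded at 5 × 10⁶ per 100 mm dish and treated with graded drug concentrations in serum-free DMEM. Viral DNA was extracted from the medium and quantified by real-time PCR against an HBV plasmid standard curve (10³–10⁷ copies), reported as mean, SD, n = 3.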

In data set [5] the test system is Hepatitis B virus. The data set can be described thus: Antiviral activity against Hepatitis B virus ayw in human 1.3ES2 cells stably transfected with 1.3 fold wild type HBV ayw strain genome cells assessed as reduction of viral pregenomic RNA level after 2 days by Northern blot. The data set is classed as functional, organism-based. Summed up:
(§1)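 1.3ES2 cells (HepG2 with 1.3 copies of HBV genome integrated) grown in DMEM with 10% fetal calf serum to confluence in 100 mm dishes, then switched to serum-free DMEM with compound (0, 1.5, 3.0, 9.0 µM) for 48 h. Total RNA Northern-hybridized with HBV DNA probe; 3.5-kb and 2.4/2.1-kb transcripts read, GAPDH mRNA as internal marker; representative of three independent experiments.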

Data set [6] deals with Hepatitis B virus. The data set can be described thus: Antiviral activity against Hepatitis B virus ayw in human 1.3ES2 cells stably transfected with 1.3 fold wild type HBV ayw strain genome cells assessed as reduction of major HbsAg mRNA level after 2 days by Northern blot. The data set is classed as functional, organism-based. An outline of the steps:
as §1

The test system of data set [7] is Hepatitis B virus. The data set can be described thus: Suppression of large viral surface antigen promoter activity of Hepatitis B virus in human HepA2 cells at 3 uM by luciferase reporter gene assay. The data set is classed as functional, organism-based. Summed up:
(§2)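 HepA2 cells transfected by lipofectamine 2000 with HBV S1P, S2P, core, X or enhancer I/X promoter–luciferase constructs plus β-gal vector, then held in serum-free DMEM with compound (0.9 or 3.0 µM) for 48 h. Lysate luciferase normalized to protein (Bradford) and β-gal, untreated set to one; mean ± SEM, at least three independent experiments.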
(A reporter such as luciferase makes a cellular process visible.)

Data set [8] relates to Hepatitis B virus. The data set is described as follows: Suppression of major viral surface promoter activity of Hepatitis B virus in human HepA2 cells at 3 uM by luciferase reporter gene assay. It counts as functional, organism-based. Summed up:
as §2

For data set [9], the system named is Hepatitis B virus. The data set is described as follows: Suppression of viral core protein promoter activity of Hepatitis B virus in human HepA2 cells at 3 uM by luciferase reporter gene assay. The data set is classed as functional, organism-based. Summed up:
as §2

Data set [10] has as its system Hepatitis B virus. The data set is described as follows: Suppression of enhancer 1 promoter activity of Hepatitis B virus in human HepA2 cells at 3 uM by luciferase reporter gene assay. It counts as functional, organism-based. Summed up:
as §2

For data set [11], the system named is Hepatitis B virus. The data set is described as follows: Suppression of viral X protein promoter activity of Hepatitis B virus in human HepA2 cells at 3 uM by luciferase reporter gene assay. It counts as functional, organism-based. An outline of the steps:
as §2

Where [12] appears, read: Hepatitis B virus, HepA2, 48 h, read-out: EC50.

Activity calls are given as the source filed them. The rule behind the calls is not given here. Some results are limits rather than exact numbers.

For `O=C1OC(=O)c2c1cc1ccc3c(c1c2-c1ccc2c(c1)OCO2)OCO3`, the EC50 in [1] (setting [12]) was more than 12.5 µM. The same compound had a CC50 at 48 h in data set [2] of 11.8 µM.
The matching figures for `COc1ccc(-c2c3c(cc4ccc5c(c24)OCO5)C(=O)OC3)cc1OC`: 7.64 µM and 5.86 µM.
The matching figures for `N#Cc1cc2c(c3c(-c4ccc5c(c4)OCO5)c4c(cc13)C(=O)OC4)OCO2`: more than 12.5 µM and more than 12.5 µM.
For the compound `COC(=O)c1c(C(=O)OC)c(-c2ccc3c(c2)OCO3)c2c3c(ccc2c1O)OCO3`, the EC50 in [1] (setting [12]) was more than 12.5 µM. The compound further displayed a CC50 at 48 h in [2] of 7.04 µM.
Consider `COc1ccc(-c2c3c(cc4ccc5c(c24)OCO5)C(=O)OC3=O)cc1OC`, for which the EC50 entry in [1] (hepa2) is on record as “Not Active”.
`O=C1OCc2c1cc1ccc3c(c1c2-c1ccc(OC(F)(F)F)cc1)OCO3`: the EC50 in data set [1] (setting [12]) is more than 12.5 µM. In addition, the CC50 at 48 h in data set [2] is more than 12.5 µM.
For the compound `CC(=O)OCc1cc2ccc3c(c2c(-c2ccc4c(c2)OCO4)c1COC(C)=O)OCO3`, in [1] (setting [12]), the EC50 worked out at 1.22 µM. The compound also returned a CC50 at 48 h in data set [2] of 6.91 µM.
The matching figures for `O=Cc1cc2ccc3c(c2c(-c2ccc4c(c2)OCO4)c1C=O)OCO3`: 2.39 µM and 5.31 µM.
For `O=C1OCc2c1cc1ccc3c(c1c2-c1ccc(OCc2ccccc2)c(OCc2ccccc2)c1)OCO3`, the EC50 in data set [1] (setting [12]) is more than 12.5 µM. This compound gave a CC50 at 48 h in data set [2] of more than 12.5 µM.
For `O=C1OCc2cc3ccc4c(c3c(-c3ccc(OCc5ccccc5)c(OCc5ccccc5)c3)c21)OCO4`, the EC50 in [1] (setting [12]) was more than 12.5 µM. Further, the CC50 at 48 h in data set [2] is more than 12.5 µM.
In the case of `N#Cc1cc2c(c3c(-c4cc5c(cc4Br)OCO5)c4c(cc13)C(=O)OC4)OCO2`, the EC50 in [1] (setting [12]) is more than 12.5 µM. This compound yielded a CC50 at 48 h in data set [2] of more than 12.5 µM.
Take `BrCc1cc2ccc3c(c2c(-c2ccc4c(c2)OCO4)c1CBr)OCO3`: the EC50 result in data set [1] (hepa2) was “Not Active”.
For `O=C1C=Cc2cc3c(c(-c4ccc5c(c4)OCO5)c2C1=O)COC3=O`, the EC50 in [1] (setting [12]) was more than 12.5 µM. Besides, the half-maximal cytotoxic concentration (CC50) at 48 h in [2] was 7.49 µM.
In the same order, the values of `O=C1OCc2c1cc1c(Br)cc3c(c1c2-c1cc2c(cc1Br)OCO2)OCO3` are more than 12.5 µM and more than 12.5 µM.
As to `CC(=O)OCCN1C(=O)c2cc3ccc4c(c3c(-c3ccc5c(c3)OCO5)c2C1=O)OCO4`, the inhibition entry in data set [3], in [4], in data set [5], in data set [6], in data set [7] and in data set [8] was “inactive” each time. Also, the inhibition entry in [9], in data set [10] and in data set [11] was “inactive” throughout. The EC50 in [1] (setting [12]) is more than 12.5 µM. This compound also came in with a CC50 at 48 h in data set [2] of more than 12.5 µM.
As for `CCOC(=O)c1cc2ccc3c(c2c(-c2ccc4c(c2)OCO4)c1C(=O)OCC)OCO3`, in data set [1] (setting [12]), the EC50 was more than 12.5 µM. The compound also came in with a CC50 at 48 h in data set [2] of more than 12.5 µM.
Take `O=C1OCc2c1cc1c(Br)cc3c(c1c2-c1ccc2c(c1)OCO2)OCO3`: in data set [1] (setting [12]), the EC50 was more than 12.5 µM. For the same compound, the CC50 at 48 h in [2] was 6.33 µM.
In the same order, the values of `O=C1OCc2cc3ccc4c(c3c(-c3ccc5c(c3)OCO5)c21)OCO4` are 2.18 µM and more than 12.5 µM.
The matching figures for `COC(=O)c1c(C(=O)O)c(O)c2ccc3c(c2c1-c1ccc2c(c1)OCO2)OCO3`: more than 12.5 µM and 7.01 µM.

A word on the EC50: it is the concentration at which the effect is half-maximal. For orientation: CC50 means the concentration at which the toxic effect on the cells reaches its halfway point.
